Laboratory results reported in ChEMBL document CHEMBL1126110, “Antirhinoviral activity of heterocyclic analogs of Win 54954” (1992).
Values after ≈ are worked out from the molar mass of the structure shown. Blank lines part the entries; values can stand above or below the compound they belong to. Active and inactive are the calls of the source. The rule behind the calls is not given here.

How the values were obtained:
[1] = test system: Human rhinovirus sp.; assay: (§1) In vitro inhibition of 80% of the serotypes; type: functional
Outline: (§2)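 Fifteen rhinovirus serotypes (HRV-14 plus 14 more) were each run in a plaque reduction assay in HeLa-Ohio cells. The MIC for each serotype was the μM concentration giving 50% plaque reduction. MIC80 is the concentration that inhibited 80% of the serotypes tested.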

[2] = test system: rhinovirus B14; assay: Minimum inhibitory concentration in vitro against HRV-14 in a plaque reduction assay; NA=Not active; type: functional, organism-based; conditions: human rhinovirus type 14
Outline: (§3)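 Plaque reduction assay in HeLa-Ohio cells. MIC is the concentration (μM) that cut plaque number by 50%.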

[3] = test system: rhinovirus B14; assay: Minimum inhibitory concentration in vitro against HRV-14 in a plaque reduction assay; type: functional, human rhinovirus type 14; conditions: Rhinovirus B; outline: as §3
[4] = test system: rhinovirus A30; assay: Minimum inhibitory concentration against human rhinovirus serotype 30; type: functional; conditions: Rhinovirus A; outline: as §3
[5] = test system: rhinovirus B14; assay: Minimum inhibitory concentration against human rhinovirus serotype 14; type: functional; conditions: Rhinovirus B; outline: as §3
[6] = test system: rhinovirus A1B; assay: Minimum inhibitory concentration against human rhinovirus serotype 1B; type: functional; conditions: Rhinovirus A; outline: as §3
[7] = test system: rhinovirus A41; assay: Minimum inhibitory concentration against human rhinovirus serotype 41; type: functional; conditions: Rhinovirus A; outline: as §3
[8] = test system: rhinovirus A2; assay: (§4) Minimum inhibitory concentration against human rhinovirus serotype 2; type: functional; conditions: Rhinovirus A; outline: as §3
[9] = test system: rhinovirus A15; assay: Minimum inhibitory concentration against human rhinovirus serotype 15; type: functional; conditions: Rhinovirus A; outline: as §3
[10] = test system: rhinovirus A89; assay: Minimum inhibitory concentration against human rhinovirus serotype 89; type: functional; conditions: Rhinovirus A; outline: as §3
[11] = test system: rhinovirus A50; assay: Minimum inhibitory concentration against human rhinovirus serotype 50; type: functional; conditions: Rhinovirus A; outline: as §3
[12] = test system: rhinovirus A22; assay: Minimum inhibitory concentration against human rhinovirus serotype 22; type: functional; conditions: Rhinovirus A; outline: as §3
[13] = test system: rhinovirus B86; assay: Minimum inhibitory concentration against human rhinovirus serotype 86; type: functional; conditions: Rhinovirus B; outline: as §3
[14] = test system: rhinovirus B6; assay: Minimum inhibitory concentration against human rhinovirus serotype 6; type: functional; conditions: Rhinovirus B; outline: as §3
[15] = test system: rhinovirus A21; assay: Minimum inhibitory concentration against human rhinovirus serotype 21; type: functional; conditions: Rhinovirus A; outline: as §3
[16] = test system: rhinovirus A25; assay: Minimum inhibitory concentration against human rhinovirus serotype 25; type: functional; conditions: Rhinovirus A; outline: as §3
[17] = test system: Human rhinovirus 1A; assay: Minimum inhibitory concentration against human rhinovirus serotype 1A; type: functional; outline: as §3
[18] = test system: rhinovirus A67; assay: Minimum inhibitory concentration against human rhinovirus serotype 67; type: functional; conditions: Rhinovirus A; outline: as §3
[19] = test system: rhinovirus A2; assay: as §4; type: functional; conditions: Rhinovirus A; outline: as §3; remark: listed apart in the source
[20] = test system: Human rhinovirus sp.; assay: as §1; type: functional; outline: as §2; remark: listed apart in the source

- MIC80 [1]: 2.88 µM (≈ 1.14 µg/mL)
- MIC [2]: inactive
Compound: Cc1cc(CCCCCOc2c(Cl)cc(-c3ccsc3)cc2Cl)on1

- MIC [3]: 0.71 µM (≈ 0.27 µg/mL)
- MIC80 [1]: 1.05 µM (≈ 0.399 µg/mL)
Compound: Cc1cc(CCCCCOc2c(Cl)cc(-c3ccco3)cc2Cl)on1

- MIC [3]: 5.2 µM (≈ 2.13 µg/mL)
- MIC80 [1]: 1.71 µM (≈ 0.702 µg/mL)
Compound: Cc1cc(CCCCCOc2c(Cl)cc(-c3ccc(C)s3)cc2Cl)on1

- MIC [3]: 2.79 µM (≈ 1.14 µg/mL)
- MIC80 [1]: 1.3 µM (≈ 0.532 µg/mL)
Compound: Cc1cc(CCCCCOc2c(Cl)cc(-c3nc(C)c(C)o3)cc2Cl)on1

- MIC [3]: 2.64 µM (≈ 1.04 µg/mL)
- MIC80 [1]: 1.27 µM (≈ 0.501 µg/mL)
Compound: Cc1cc(CCCCCOc2c(Cl)cc(-c3ccc(C)o3)cc2Cl)on1

- MIC [4]: 0.09 µM (≈ 0.0345 µg/mL)
- MIC [5]: 1.2 µM (≈ 0.46 µg/mL)
- MIC [6]: 0.17 µM (≈ 0.0652 µg/mL)
- MIC [3]: 1.2 µM (≈ 0.46 µg/mL)
- MIC80 [1]: 0.33 µM (≈ 0.126 µg/mL)
- MIC [7]: 0.89 µM (≈ 0.341 µg/mL)
- MIC [8]: 0.023 µM (≈ 0.00882 µg/mL)
- MIC [9]: 0.41 µM (≈ 0.157 µg/mL)
- MIC [10]: 0.02 µM (≈ 0.00767 µg/mL)
- MIC [11]: 0.06 µM (≈ 0.023 µg/mL)
- MIC [12]: 0.02 µM (≈ 0.00767 µg/mL)
- MIC [13]: 0.21 µM (≈ 0.0805 µg/mL)
- MIC [14]: 0.23 µM (≈ 0.0882 µg/mL)
- MIC [15]: 0.02 µM (≈ 0.00767 µg/mL)
- MIC [16]: 0.29 µM (≈ 0.111 µg/mL)
- MIC [17]: 2.51 µM (≈ 0.962 µg/mL)
- MIC [18]: 0.18 µM (≈ 0.069 µg/mL)
Compound: Cc1cc(CCCCCOc2c(Cl)cc(C3=NCCO3)cc2Cl)on1 [WIN-54954]

- MIC [3]: 5.88 µM (≈ 2.38 µg/mL)
- MIC80 [1]: 1.93 µM (≈ 0.782 µg/mL)
Compound: Cc1cc(CCCCCOc2c(Cl)cc(-c3cccc(C)n3)cc2Cl)on1

- MIC [3]: 6.64 µM (≈ 2.6 µg/mL)
- MIC80 [1]: 1.38 µM (≈ 0.54 µg/mL)
Compound: Cc1cc(CCCCCOc2c(Cl)cc(-c3ccccn3)cc2Cl)on1

- MIC [3]: 0.97 µM (≈ 0.38 µg/mL)
Compound: Cc1cc(CCCCCOc2c(Cl)cc(-c3ccncc3)cc2Cl)on1

- MIC [3]: 2.59 µM (≈ 1.1 µg/mL)
- MIC80 [1]: 2.14 µM (≈ 0.91 µg/mL)
Compound: Cc1cc(CCCCCOc2c(Cl)cc(-c3nc(C)c(C)s3)cc2Cl)on1

- MIC [2]: inactive
Compound: Cc1cc(CCCCCOc2c(Cl)cc(-c3cccn3C)cc2Cl)on1

- MIC [3]: 6.6 µM (≈ 2.58 µg/mL)
Compound: Cc1cc(CCCCCOc2c(Cl)cc(-c3cccnc3)cc2Cl)on1

- MIC [4]: 0.23 µM (≈ 0.0911 µg/mL)
- MIC [5]: 0.38 µM (≈ 0.151 µg/mL)
- MIC [6]: 0.05 µM (≈ 0.0198 µg/mL)
- MIC [19]: 0.025 µM (≈ 0.00991 µg/mL)
- MIC [3]: 0.38 µM (≈ 0.151 µg/mL)
- MIC80 [1]: 0.25 µM (≈ 0.0991 µg/mL)
- MIC [7]: 0.63 µM (≈ 0.25 µg/mL)
- MIC [8]: 0.025 µM (≈ 0.00991 µg/mL)
- MIC [9]: 0.25 µM (≈ 0.0991 µg/mL)
- MIC [10]: 0.01 µM (≈ 0.00396 µg/mL)
- MIC [11]: 0.06 µM (≈ 0.0238 µg/mL)
- MIC [12]: 0.008 µM (≈ 0.00317 µg/mL)
- MIC [13]: 0.24 µM (≈ 0.0951 µg/mL)
- MIC [14]: 0.23 µM (≈ 0.0911 µg/mL)
- MIC [15]: 0.02 µM (≈ 0.00793 µg/mL)
- MIC [16]: 0.08 µM (≈ 0.0317 µg/mL)
- MIC [17]: 0.38 µM (≈ 0.151 µg/mL)
- MIC [18]: 0.18 µM (≈ 0.0713 µg/mL)
Compound: Cc1cc(CCCCCOc2c(Cl)cc(-c3nnn(C)n3)cc2Cl)on1

- MIC [3]: 1.83 µM (≈ 0.698 µg/mL)
- MIC80 [1]: 1.71 µM (≈ 0.652 µg/mL)
Compound: Cc1cc(CCCCCOc2c(Cl)cc(-c3ncco3)cc2Cl)on1

- MIC [3]: 2.04 µM (≈ 0.808 µg/mL)
- MIC80 [1]: 7.02 µM (≈ 2.78 µg/mL)
- MIC80 [20]: 7.02 µM (≈ 2.78 µg/mL)
Compound: Cc1cc(CCCCCOc2c(Cl)cc(-c3nnnn3C)cc2Cl)on1

- MIC [2]: inactive
Compound: Cc1cc(CCCCCOc2c(Cl)cc(C3=NCCC3)cc2Cl)on1

- MIC [3]: 5.3 µM (≈ 2.28 µg/mL)
- MIC80 [1]: 3.13 µM (≈ 1.35 µg/mL)
Compound: Cc1cc(CCCCCOc2c(Cl)cc(-c3ccc(Cl)s3)cc2Cl)on1

- MIC80 [1]: 2.9 µM (≈ 1.1 µg/mL)
- MIC [2]: inactive
Compound: Cc1cc(CCCCCOc2c(Cl)cc(-c3ccoc3)cc2Cl)on1

- MIC [3]: 12.8 µM (≈ 4.86 µg/mL)
- MIC80 [1]: 2.24 µM (≈ 0.854 µg/mL)
Compound: Cc1cc(CCCCCOc2c(Cl)cc(-c3cnco3)cc2Cl)on1

- MIC [3]: 7.32 µM (≈ 2.9 µg/mL)
- MIC80 [1]: 1.11 µM (≈ 0.44 µg/mL)
Compound: Cc1cc(CCCCCOc2c(Cl)cc(-c3cccs3)cc2Cl)on1
